Assays:
[1] = target: T1, C-C chemokine receptor type 4 (Homo sapiens) (UniProt P51679); experiment: Antagonist activity at human CCR4 receptor expressed in mouse B300-19 cells assessed as CCL22-induced [35S]GTPgammaS binding at 1 uM; assay type: functional, cell-based
T1 sequence (whole entry): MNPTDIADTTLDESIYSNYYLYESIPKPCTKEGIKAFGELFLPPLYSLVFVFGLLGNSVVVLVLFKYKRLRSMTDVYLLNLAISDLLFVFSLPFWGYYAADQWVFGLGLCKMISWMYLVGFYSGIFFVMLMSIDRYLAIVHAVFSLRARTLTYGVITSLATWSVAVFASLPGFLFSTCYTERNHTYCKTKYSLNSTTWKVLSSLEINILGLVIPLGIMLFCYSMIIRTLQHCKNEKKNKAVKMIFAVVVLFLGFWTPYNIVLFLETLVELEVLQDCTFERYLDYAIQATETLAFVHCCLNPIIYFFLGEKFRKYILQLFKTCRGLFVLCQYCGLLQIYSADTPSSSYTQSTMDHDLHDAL
How it was run: (§1)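 B300-19 pre-B cell membranes stably expressing human CCR4 (1 µg protein/well), incubated 1.5 h at 25 °C with 150 pM [35S]GTPγS, 2 µM GDP, 3 nM MDC (CCL22), WGA SPA beads, in HEPES-NaOH pH 7.05, NaCl, MgCl2, BSA buffer. Scintillation counting. Percent inhibition from no-compound and no-CCL22 control wells. Duplicate wells, four test concentrations.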

[2] = target: T2, C-C chemokine receptor type 4 (Homo sapiens, UniProt P51679); experiment: Antagonist activity at human CCR4 receptor expressed in mouse B300-19 cells assessed as CCL22-induced [35S]GTPgammaS binding; assay type: functional, cell-based; how it was run: as §1
T2 sequence (P51679 whole entry): T1 sequence (whole entry)

[3] = system: Mus musculus; experiment: Antiinflammatory activity against oxazolone-induced contact hypersensitivity in BALB/c mouse model of acute dermatitis assessed as inhibition of ear swelling at 30 mg/kg, po bid; assay type: functional
How it was run: (§2)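 Female BALB/c mice, 7 weeks, n = 5, sensitized with 3% oxazolone in ethanol on the shaved abdomen. Challenged on day 6 with 1% oxazolone on the right ear. Ear thickness gauged 20 h after challenge. Twice-daily dosing was given 30 min before and 8 h after challenge. Single doses were given after challenge only (8 h or 12 h). Percent inhibition of swelling calculated against control and vehicle groups.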

[4] = system: Mus musculus; experiment: Antiinflammatory activity against oxazolone-induced contact hypersensitivity in BALB/c mouse model of acute dermatitis assessed as inhibition of ear swelling at 10 mg/kg, po qd; assay type: functional; how it was run: as §2
[5] = system: Mus musculus; experiment: Antiinflammatory activity against oxazolone-induced contact hypersensitivity in BALB/c mouse model of acute dermatitis assessed as inhibition of ear swelling at 30 mg/kg, po qd; assay type: functional; how it was run: as §2
[6] = system: Mus musculus; experiment: AUC (0 to 24 hrs) in BALB/c mouse at 100 mg/kg, po administered as single dose; assay type: ADME, organism-based, Plasma; set-up: time < 24 hr, dose 100 mg/kg, route oral; settings: in vivo
[7] = system: Mus musculus; experiment: AUC (0 to 24 hrs) in BALB/c mouse at 30 mg/kg, po administered as single dose; assay type: ADME, organism-based, Plasma; set-up: time < 24 hr, dose 30 mg/kg, route oral; settings: in vivo
[8] = Tmax in BALB/c mouse at 100 mg/kg, po administered as single dose; assay type: ADME, organism-based; set-up: dose 100 mg/kg, route oral; settings: in vivo
[9] = Cmax in BALB/c mouse at 30 mg/kg, po administered as single dose; assay type: ADME, organism-based; set-up: dose 30 mg/kg, route oral; settings: in vivo
[10] = system: Mus musculus; experiment: Antiinflammatory activity against oxazolone-induced contact hypersensitivity in BALB/c mouse model of acute dermatitis assessed as inhibition of ear swelling at 30 mg/kg, sc qd; assay type: functional; settings: route subcutaneous; how it was run: as §2
[11] = system: Mus musculus; experiment: Antiinflammatory activity against oxazolone-induced contact hypersensitivity in BALB/c mouse model of acute dermatitis assessed as inhibition of ear swelling at 100 mg/kg, po qd; assay type: functional; how it was run: as §2
[12] = Cmax in BALB/c mouse at 100 mg/kg, po administered as single dose; assay type: ADME, organism-based; set-up: dose 100 mg/kg, route oral; settings: in vivo
[13] = Tmax in BALB/c mouse at 30 mg/kg, po administered as single dose; assay type: ADME, organism-based; set-up: dose 30 mg/kg, route oral; settings: in vivo
[14] = system: Mus musculus; experiment: Antiinflammatory activity against oxazolone-induced contact hypersensitivity in BALB/c mouse model of acute dermatitis assessed as inhibition of ear swelling at 30 mg/kg, sc bid; assay type: functional; settings: route subcutaneous; how it was run: as §2
[15] = Antagonist activity at human CCR4 receptor expressed in mouse B300-19 cells assessed as CCL22-induced chemotaxis
[16] = Antagonist activity at mouse CCR4 receptor expressed in mouse B300-19 cells assessed as CCL22-induced chemotaxis
[17] = target: T3, C-C chemokine receptor type 4 (Mus musculus) (UniProt P51680); experiment: Antagonist activity at mouse CCR4 receptor expressed in mouse B300-19 cells assessed as CCL22-induced chemotaxis at 1 uM; assay type: functional, cell-based
T3 sequence (whole entry): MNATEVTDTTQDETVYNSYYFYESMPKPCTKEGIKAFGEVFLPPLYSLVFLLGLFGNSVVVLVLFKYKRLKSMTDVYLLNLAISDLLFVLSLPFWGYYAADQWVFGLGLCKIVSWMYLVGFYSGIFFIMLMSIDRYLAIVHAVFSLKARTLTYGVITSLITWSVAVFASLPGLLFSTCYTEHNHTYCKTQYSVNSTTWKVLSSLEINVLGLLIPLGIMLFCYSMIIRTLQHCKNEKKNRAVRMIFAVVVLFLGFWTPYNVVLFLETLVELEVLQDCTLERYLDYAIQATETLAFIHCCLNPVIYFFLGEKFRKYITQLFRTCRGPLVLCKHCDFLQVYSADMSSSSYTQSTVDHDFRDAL
How it was run: (§3)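 Stable CCR4 transfectants of B300-19 cells (human or mouse receptor) at 5 × 10^6 cells/mL in RPMI 1640 with 0.1% BSA, pretreated with test compound. Cells placed above 5-µm polycarbonate filters, with 3 nM human (human CCR4 cells) or 1 nM mouse (mouse CCR4 cells) CCL22 below. Migration for 3 h at 37 °C, 5% CO2. Migrated cells quantified by ATP bioluminescence. Triplicates, four concentrations.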

[18] = system: Mus musculus; experiment: Antiinflammatory activity against oxazolone-induced contact hypersensitivity in BALB/c mouse model of acute dermatitis assessed as inhibition of ear swelling at 100 mg/kg, po bid; assay type: functional; how it was run: as §2
[19] = target: T1, C-C chemokine receptor type 4 (Homo sapiens); experiment: Antagonist activity at human CCR4 receptor expressed in mouse B300-19 cells assessed as CCL22-induced chemotaxis at 1 uM; assay type: functional, cell-based; how it was run: as §3

In the case of `COc1cc2nc(N3CCC(N4CCCC(CO)C4)CC3)nc(NC3CCS(=O)(=O)CC3)c2cc1OC` (stereo not given), the inhibition [1] is reported as 0%.
In the case of `COc1cc2nc(N3CCC(N4CCCC(CO)C4)CC3)nc(C(O)c3ccc(Cl)cc3)c2cc1OC` (stereo not given), the inhibition [1] is reported as 7%.
For `COCC1CCCN(C2CCN(c3nc(Nc4ccc(Cl)cc4)c4cc(OC)c(OC)cc4n3)CC2)C1` (stereo not given), the IC50 [2] was 52 nM.
Work on `COc1cc2nc(N3CCC(N4CCCC(O)C4)CC3)nc(Nc3ccc(Cl)cc3)c2cc1OC` (stereo not given) yielded an IC50 [2] of 48 nM.
Work on `COc1cc2nc(N3CCC(N4CCCC(CO)C4)CC3)nc(N3CCc4cc(Cl)ccc43)c2cc1OC` (stereo not given) yielded an inhibition [1] of 40%.
`COc1cc2nc(N3CCC(N4CCCC(CO)C4)CC3)nc(NC3CCCCCC3)c2cc1OC` (stereo not given) gave an inhibition in vivo at 30 mg/kg [3] of 11% and an IC50 [2] of 30 nM.
Molecule `COc1cc2nc(N3CCC(N4CCCC(CO)C4)CC3)nc(Nc3ccc(Cl)cc3)c2cc1OC` (stereo not given) has an inhibition in vivo at 10 mg/kg [4] of 13%, an inhibition in vivo at 30 mg/kg [5] of 17% and an IC50 [2] of 19 nM. For the same molecule, the AUC [6] was 1750 ng·h/mL, the AUC [7] was 1010 ng·h/mL and the Tmax [8] was 2 h. For the same molecule, the Cmax [9] was 139 ng/mL, the inhibition in vivo at 30 mg/kg [10] was 44% and the inhibition in vivo at 100 mg/kg [11] was 39%. For the same molecule, the Cmax [12] was 262 ng/mL and the Tmax [13] was 2 h.
For `COc1cc2nc(N3CCC(N4CCCC(CO)C4)CC3)nc(NS(=O)(=O)c3ccc(Cl)cc3)c2cc1OC` (stereo not given), the inhibition [1] was 5%.
Molecule `COc1cc2nc(N3CCC(N4CCCC(CO)C4)CC3)nc(NC(=O)c3ccc(Cl)cc3)c2cc1OC` (stereo not given) has an inhibition [1] of 11%.
For `COc1cc2nc(N3CCC(N4CCCCC4)CC3)nc(NC3CCCCCC3)c2cc1OC`, the inhibition in vivo at 30 mg/kg [3] was 2%.
Molecule `COc1cc2nc(N3CCC(N4CCCC(CO)C4)CC3)nc(NC3CCOCC3)c2cc1OC` (stereo not given) has an inhibition [1] of 4%.
With `COc1cc2nc(N3CCC(N4CCCC(CO)C4)CC3)nc(NCc3ccc(Cl)cc3)c2cc1OC` (stereo not given) the IC50 [2] was 87 nM.
`COc1cc2nc(N3CCC(N4CCCC4)CC3)nc(Nc3ccc(Cl)cc3)c2cc1OC` gave an inhibition in vivo at 30 mg/kg [3] of 2%, an inhibition in vivo at 30 mg/kg [14] of 43% and an IC50 [15] of 110 nM. The IC50 [16] was 130 nM.
In the case of `COc1cc2nc(N3CCC(N4CCOC(CO)C4)CC3)nc(Nc3ccc(Cl)cc3)c2cc1OC` (stereo not given), the IC50 [2] is reported as 100 nM and the inhibition [17] is reported as 50%.
Work on `COc1cc2nc(N3CCC(N4CCCC4)CC3)nc(NC3CCCCCC3)c2cc1OC` yielded an inhibition in vivo at 100 mg/kg [18] of 8%, an inhibition in vivo at 30 mg/kg [10] of 39% and an IC50 [15] of 200 nM. The IC50 [16] was 130 nM.
For `COc1cc2nc(N3CCC(N4CCCC(CO)C4)CC3)nc(N(C)CCc3ccc(Cl)cc3)c2cc1OC` (stereo not given), the inhibition [1] was 23%.
Work on `COc1cc2nc(N3CCC(N4CCCC(CO)C4)CC3)nc(C(=O)c3ccc(Cl)cc3)c2cc1OC` (stereo not given) yielded an inhibition [1] of 42%.
`COc1cc2nc(N3CCC(N4CCCC(CO)C4)CC3)nc(NCCCc3ccc(Cl)cc3)c2cc1OC` (stereo not given) gave an IC50 [2] of 180 nM.
`COc1cc2nc(N3CCC(N4CCCC(OC)C4)CC3)nc(Nc3ccc(Cl)cc3)c2cc1OC` (stereo not given) showed an IC50 [2] of 100 nM.
For `COc1cc2nc(N3CCC(N4CCCC(CO)C4)CC3)nc(-c3ccc(Cl)cc3)c2cc1OC` (stereo not given), the IC50 [2] was > 1000 nM.
`COc1cc2nc(N3CCC(N4CCCC(CO)C4)CC3)nc(NCCc3ccc(Cl)cc3)c2cc1OC` (stereo not given) gave an inhibition [19] of 43% and an IC50 [2] of 61 nM.

From ChEMBL document CHEMBL1139358, “Potent and orally bioavailable CCR4 antagonists: Synthesis and structure-activity relationship study of 2-aminoquinazolines” (Bioorg Med Chem, 2009)
